Active and inactive are the calls of the source. No cut-off for these calls is given here.
Tests used:
Rattus norvegicus = assay: Reversal of reserpine-induced hypolocomotion in Sprague-Dawley rat at 10 umol/kg, ip administered 18 hrs post reserpine challenge measured for 6 hrs relative to reserpine-treated control; type: functional, organism-based
In short: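 Male and female Sprague−Dawley rats (220−225 g) were given reserpine 5.0 mg/kg sc 18 h beforehand and acclimatized in chambers for 1 h. Drug was given at 10 μmol/kg ip, and horizontal activity was recorded by infrared beam breaks for 6 h in 30 min bins. Three rats per group, compared with saline controls by one-way ANOVA with Dunnett's test.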

D(3) dopamine receptor [1] = target: D(3) dopamine receptor (Rattus norvegicus, UniProt P19020); assay: Displacement of [3H]Spiroperidol from cloned rat dopamine D3 receptor expressed in HEK293 cells by liquid scintillation counting analysis; type: cell-based
Chain of D(3) dopamine receptor (Rattus norvegicus, UniProt P19020) (P19020 whole entry): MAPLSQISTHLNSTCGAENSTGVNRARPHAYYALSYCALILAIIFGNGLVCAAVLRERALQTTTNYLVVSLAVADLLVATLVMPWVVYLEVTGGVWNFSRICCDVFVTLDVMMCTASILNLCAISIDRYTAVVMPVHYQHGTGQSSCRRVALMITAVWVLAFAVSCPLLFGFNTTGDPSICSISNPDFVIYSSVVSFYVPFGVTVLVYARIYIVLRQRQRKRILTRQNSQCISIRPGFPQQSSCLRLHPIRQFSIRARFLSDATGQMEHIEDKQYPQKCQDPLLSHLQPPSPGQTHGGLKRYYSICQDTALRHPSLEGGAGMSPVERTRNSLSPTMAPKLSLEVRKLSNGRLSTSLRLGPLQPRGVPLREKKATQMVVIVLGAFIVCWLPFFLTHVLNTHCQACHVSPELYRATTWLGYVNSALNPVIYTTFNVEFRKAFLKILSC

D(3) dopamine receptor [2] = target: T1, D(3) dopamine receptor (Homo sapiens, UniProt P35462); assay: Agonist activity at human D3 receptor expressed in CHO cells by [35S]GTPgammaS binding assay; type: functional, cell-based
T1 sequence (P35462 whole entry): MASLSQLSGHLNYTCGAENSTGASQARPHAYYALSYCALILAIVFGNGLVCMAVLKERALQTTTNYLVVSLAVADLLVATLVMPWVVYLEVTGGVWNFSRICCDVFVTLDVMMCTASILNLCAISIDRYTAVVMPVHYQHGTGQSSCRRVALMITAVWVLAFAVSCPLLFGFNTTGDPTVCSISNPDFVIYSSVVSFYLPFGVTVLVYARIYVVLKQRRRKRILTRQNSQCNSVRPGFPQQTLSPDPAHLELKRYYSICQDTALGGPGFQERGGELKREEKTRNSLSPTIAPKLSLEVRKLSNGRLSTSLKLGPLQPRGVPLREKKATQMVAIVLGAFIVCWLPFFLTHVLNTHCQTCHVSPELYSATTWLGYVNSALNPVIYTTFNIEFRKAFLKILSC

D(3) dopamine receptor [3] = target: T1, D(3) dopamine receptor; assay: Agonist activity at human D3 receptor expressed in CHO cells by [35S]GTPgammaS binding assay relative to dopamine; type: functional, cell-based
In short: (§1)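 Stimulation of [35S]GTPγS binding in CHO cells expressing hD2 or hD3 receptors. EC50 is the concentration giving half-maximal stimulation. […] Mean ± SEM of 3−6 experiments, each in triplicate.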

D(2) dopamine receptor = D(2) dopamine receptor (Rattus norvegicus, UniProt P61169); assay: Displacement of [3H]Spiroperidol from cloned rat dopamine D2L receptor expressed in HEK293 cells by liquid scintillation counting analysis; type: cell-based
Chain of D(2) dopamine receptor (P61169 whole entry): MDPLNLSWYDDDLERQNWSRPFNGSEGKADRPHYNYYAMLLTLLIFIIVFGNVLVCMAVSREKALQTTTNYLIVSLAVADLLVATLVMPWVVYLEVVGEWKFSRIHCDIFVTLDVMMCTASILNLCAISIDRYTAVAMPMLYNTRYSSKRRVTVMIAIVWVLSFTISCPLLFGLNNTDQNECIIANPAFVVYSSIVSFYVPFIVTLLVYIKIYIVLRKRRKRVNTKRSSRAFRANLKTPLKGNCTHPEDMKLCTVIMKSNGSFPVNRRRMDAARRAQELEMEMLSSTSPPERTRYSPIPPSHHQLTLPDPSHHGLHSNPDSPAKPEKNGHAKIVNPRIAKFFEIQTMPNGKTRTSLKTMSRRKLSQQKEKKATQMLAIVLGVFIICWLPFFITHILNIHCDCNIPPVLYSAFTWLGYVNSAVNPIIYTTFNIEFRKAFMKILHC
In short: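 Competition with [3H]spiroperidol binding at cloned rat D2L and D3 receptors expressed in HEK-293 cells, giving Ki values; the selectivity ratio is D2L Ki divided by D3 Ki.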

[4] = target: D(2) dopamine receptor (Homo sapiens) (UniProt P14416); assay: Agonist activity at human D2 receptor expressed in CHO cells by [35S]GTPgammaS binding assay relative to dopamine; type: functional, cell-based; in short: as §1
Chain of D(2) dopamine receptor (Homo sapiens) (P14416 whole entry): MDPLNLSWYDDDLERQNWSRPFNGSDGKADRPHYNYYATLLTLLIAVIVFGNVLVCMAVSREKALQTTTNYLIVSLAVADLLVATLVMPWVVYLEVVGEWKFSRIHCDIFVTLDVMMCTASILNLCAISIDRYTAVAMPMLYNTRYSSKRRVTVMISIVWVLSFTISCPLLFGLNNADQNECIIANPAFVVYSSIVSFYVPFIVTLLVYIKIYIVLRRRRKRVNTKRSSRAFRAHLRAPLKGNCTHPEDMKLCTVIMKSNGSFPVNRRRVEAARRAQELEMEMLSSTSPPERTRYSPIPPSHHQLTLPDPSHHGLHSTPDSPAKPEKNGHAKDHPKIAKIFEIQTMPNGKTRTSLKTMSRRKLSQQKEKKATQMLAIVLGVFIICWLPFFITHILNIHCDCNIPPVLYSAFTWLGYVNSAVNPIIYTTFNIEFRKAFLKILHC

HEK293 = assay: Selectivity ratio of Ki for cloned rat dopamine D2L receptor to Ki for cloned rat dopamine D3 receptor expressed in HEK293 cells; type: cell-based
In short: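 Competition with [3H]spiroperidol binding at cloned rat D2L and D3 receptors expressed in HEK-293 cells, giving Ki values; the selectivity ratio is D2L Ki divided by D3 Ki. Means ± SEM of 3−6 experiments, each in triplicate.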

PC-12 = assay: Neuroprotective activity against 6-OHDA-induced death of rat PC12 cells assessed as cell viability pretreated for 24 hrs measured 24 hrs post 6-OHDA challenge by MTT assay relative to 6-OHDA-treated control; type: functional, cell-based
In short: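 PC12 cells were pretreated with compound for 24 h; the medium was then replaced and 75 μM 6-OHDA added for a further 24 h. Controls received 0.01% DMSO. Viability was measured by MTT (0.5 mg/mL final, 3−4 h, A570/690 nm). Mean ± SD of at least three experiments, each in four to six replicates.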

[5] = Neuroprotective activity against 6-OHDA-induced death of rat PC12 cells assessed as cell viability pretreated for 24 hrs at 20 uM measured 24 hrs post 6-OHDA challenge by MTT assay relative to 6-OHDA-treated control; type: functional; conditions: PC-12, read-out: Activity
[6] = Antioxidant activity assessed as DPPH free radical scavenging activity after 30 mins; type: physicochemical; conditions: 0.5 h
[7] = Cytotoxicity against rat PC12 cells at 0.001 to 30 uM by MTT assay relative to control; type: cell-based; conditions: pc-12, in the assay text read “0.01 to 30 uM” for “0.001 to 30 uM”
In short: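 PC12 cells were grown in RPMI 1640 with 10% heat-inactivated horse serum and 5% FBS at 37 °C, seeded at 17000 cells/well for 24 h, then exposed to 0.01−30 μM compound. Viability was read by MTT (0.5 mg/mL final, 3−4 h), formazan dissolved in methanol:DMSO, A570 with 690 nm background, relative to untreated controls.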

[8] = target: D(2) dopamine receptor (Homo sapiens) (UniProt P14416); conditions: CHO, 200 nM
[9] = target: D(2) dopamine receptor (Homo sapiens) (UniProt P14416); assay: Antagonist activity against human D2 receptor expressed in CHO cells assessed as inhibition of dopamine-induced [35S]GTPgammaS binding; type: functional, cell-based
[10] = target: D(2) dopamine receptor (Homo sapiens) (UniProt P14416); conditions: CHO, 1 uM

Row | Ki (D(3) dopamine receptor [1]) [nM] | Ki (D(2) dopamine receptor) [nM] | SMILES | Ratio Ki (HEK293) | also measured
1 | – | – | CCCN[C@H]1CCc2nc(N)sc2C1 | – | Activity (Rattus norvegicus): Active
2 | 0.87 | 74.5 | CCCN(CCN1CCN(c2c(Cl)ccc3[nH]ccc23)CC1)[C@H]1CCc2nc(N)sc2C1 | – | EC50 (D(3) dopamine receptor [2]): 3.93 nM; Emax (D(3) dopamine receptor [3]): 104%; Emax [4]: 87.6%
3 | 3.66 | 156 | CCCN(CCN1CCN(c2cc(F)c3[nH]ccc3c2)CC1)[C@H]1CCc2nc(N)sc2C1 | 43 | –
4 | 13.8 | 1160 | CCCN(CCN1CCN(Cc2c[nH]c3cccc(Cl)c23)CC1)C1CCc2nc(N)sc2C1 (racemic) | 84 | –
5 | 25 | 1880 | CCCN(CCN1CCN(Cc2c[nH]c3cccc(OC)c23)CC1)C1CCc2nc(N)sc2C1 (racemic) | 75 | –
6 | – | – | CCCN(CCC)CCc1cccc2c1CC(=O)N2 | – | Activity (Rattus norvegicus): Active
7 | 12.1 | 854 | CCCN(CCN1CCN(Cc2c[nH]c3ccc(F)cc23)CC1)C1CCc2nc(N)sc2C1 (racemic) | 71 | –
8 | 8.87 | 992 | CCCN(CCN1CCN(Cc2c[nH]c3cccc(F)c23)CC1)C1CCc2nc(N)sc2C1 (racemic) | 112 | –
9 | 12.9 | 376 | CCCN(CCN1CCN(Cc2c[nH]c3ccc(Br)cc23)CC1)C1CCc2nc(N)sc2C1 (racemic) | 29 | –
10 | – | – | CCCN1CCC[C@@H](c2cccc(O)c2)C1 | – | Ke [8]: 362 nM; Emax (D(3) dopamine receptor [3]): 52%; Ke [9]: 372 nM; Emax [4]: 19.8%; Ke [10]: 383 nM
11 | 15.9 | 1640 | CCCN(CCN1CCN(Cc2c[nH]c3ccc(OC)cc23)CC1)C1CCc2nc(N)sc2C1 (racemic) | 101 | –

Row | SMILES | Ki (D(3) dopamine receptor [1]) [nM] | Ki (D(2) dopamine receptor) [nM] | Ratio Ki (HEK293) | also measured
12 | CCCN(CCN1CCN(c2ccc3cc[nH]c3c2Cl)CC1)[C@H]1CCc2nc(N)sc2C1.O=C(O)C(F)(F)F | 1.15 | 16.4 | – | Activity (PC-12): Dose-dependent effect; viability at 20 µM [5]: 30%; EC50 (D(3) dopamine receptor [2]): 1.41 nM; Emax (D(3) dopamine receptor [3]): 113%; Activity [6]: Dose-dependent effect; Activity [7]: Non-toxic; Activity (Rattus norvegicus): Active; Emax [4]: 101%
